According to publication PMC3381860 (Chemmedchem, 2011):
Several values for one entry are separate records, joined by “and”; a condition that tells them apart may be missing. Equal entries are not always repeated. Where two headings read alike, the source gives them in different places.

Columns and labels:
Vero = assay: Cytotoxicity against uninfected Vero cells; assay type: cell-based; details: for IC50: read-out: Cytotoxicity IC50 Vero, uninfected Vero cells
[1] = test system: P. falciparum Dd2 (chloroquine-resistant); assay: P. falciparum Dd2 antiplasmodial activity; assay type: cell-based, Plasmodium falciparum; details: read-out: Antiplasmodial activity IC50 Dd2
heme crystallization = assay: Parasite-free colorimetric heme crystallization inhibition; assay type: biochemical; details: molar equivalents of compound to heme
HepG2 = assay: Cytotoxicity against uninfected HepG2 cells; assay type: cell-based; details: read-out: Cytotoxicity IC50 HepG2
J774 = assay: Cytotoxicity against uninfected J774 cells; assay type: cell-based; details: read-out: Cytotoxicity IC50 J774
P. falciparum (3D7) [2] = assay: P. falciparum 3D7 proliferation; assay type: cell-based, Plasmodium falciparum
[3] = test system: P. falciparum HB3 (chloroquine-sensitive); assay: P. falciparum HB3 antiplasmodial activity; assay type: cell-based, Plasmodium falciparum; details: read-out: Antiplasmodial activity IC50 HB3
[4] = Spectrophotometric titration of Fe; assay type: binding
Method in brief: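 Heme (Fe(III)PPIX) titrated with test compound from 1:1 to 16:1 mol equiv compound:heme at 23 °C in 40 % DMSO, 20 mM HEPES, pH 7.4. Soret-band and Q-band absorbance recorded after each addition. Spectra corrected for dilution by subtracting a reference cell.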

P. falciparum (3D7) [5] = details: read-out: Antiplasmodial activity IC50 3D7, ref Hawley et al. [30]; cited from earlier work
[6] = test system: P. falciparum HB3 (chloroquine-sensitive); details: read-out: Antiplasmodial activity IC50 HB3, ref Hawley et al. [30]; cited from earlier work
[7] = read-out: Antiplasmodial activity IC50 3D7, 3D7, chloroquine-sensitive
[8] = read-out: P. falciparum (3D7) IC50, 3D7 strain

Compound: 18-acetylbromophycolide A [Compound 7]
- IC50 (Vero): 74000 nM
- fold increase in activity for P. falciparum parasites over mammalian (Vero) cells (Vero; selectivity P. falciparum vs Vero): 300 fold
- IC50 [1]: 304 ± 8.4 nM
- Heme crystallization IC50 (heme crystallization): 2.0 mol equiv and 2.0 ± 0.15 mol equiv
- IC50 (HepG2): 38500 nM
- IC50 (J774): 24700 nM
- IC50 (P. falciparum (3D7) [2]; [7]): 241 ± 52 nM
- IC50 (P. falciparum (3D7) [2]; [8]): 240 nM
- IC50 [3]: 431 ± 25 nM
- decrease in Soret band (λ 402 nm) absorbance of Fe^IIIPPIX upon titration ([4]; 40 % DMSO, 20 mM HEPES, pH 7.4): 25%

Compound: CCN(CC)Cc1cc(Nc2ccnc3cc(Cl)ccc23)ccc1O [AMQ, amodiaquine, reference compound]
- Heme crystallization IC50 (heme crystallization): 1.2 ± 0.19 mol equiv
- Heme crystallization IC50 (heme crystallization; listed as amodiaquine): 1.2 mol equiv
- IC50 (P. falciparum (3D7) [5]): 7.8 nM
- IC50 [6]: 8.5 nM

Compound: CC1=C2Cc3cc(ccc3O)C(=O)O[C@H](C(C)(C)Br)CC[C@](C)(O)[C@H](Br)CC[C@]2(C)[C@@H](Br)CC1 [Compound 1, bromophycolide A]
- IC50 (Vero): 34600 nM
- IC50 [1]: 377 ± 92 nM
- Heme crystallization IC50 (heme crystallization): 2.5 mol equiv and 2.5 ± 0.13 mol equiv
- IC50 (HepG2): 21300 nM
- IC50 (J774): 19000 nM
- IC50 (P. falciparum (3D7) [2]; [7]): 499 ± 51 nM
- IC50 (P. falciparum (3D7) [2]; [8]): 500 nM
- IC50 [3]: 493 ± 44 nM
- association constant log K of Fe^IIIPPIX–compound complex ([4]; 1:1 complexation model, 40 % DMSO, 20 mM HEPES, pH 7.4): 4.52 ± 0.18
- decrease in Soret band (λ 402 nm) absorbance of Fe^IIIPPIX upon titration ([4]; 40 % DMSO, 20 mM HEPES, pH 7.4): 45%
- binding concentration at half-maximum ([4]; spectrophotometric titration experiment): 25 µM

Compound: CC1=C2Cc3cc(ccc3O)C(=O)O[C@H](C(C)(C)O)CC[C@](C)(O)[C@H](Br)CC[C@]2(C)[C@@H](Br)CC1 [Compound 2, bromophycolide C]
- IC50 (P. falciparum (3D7) [2]; [8]): 56000 nM

Compound: C=C(C)[C@@H]1CC[C@](C)(O)[C@H](Br)CC[C@@]2(C)[C@H](Cc3cc(ccc3O)C(=O)O1)C(=C)CC[C@@H]2Br [Compound 4, bromophycolide E]
- IC50 (P. falciparum (3D7) [2]; [8]): 820 nM

Compound: C=C(C)[C@@H]1CCC(C)(O)[C@H](Br)CC[C@@]2(C)C(=C(C)CC[C@@H]2Br)Cc2cc(ccc2O)C(=O)O1 (stereo partly shown) [Compound 5, bromophycolide M]
- IC50 (P. falciparum (3D7) [2]; [8]): 550 nM

Compound: bromophycolide D [Compound 3]
- IC50 (P. falciparum (3D7) [2]; [8]): 350 nM

Compound: debromophycolide A [Compound 6]
- P. falciparum (3D7) IC50 (P. falciparum (3D7) [2]; 3D7 strain): completely inactive
- IC50 (P. falciparum (3D7) [2]; [8]): > 100000 nM
